In ChEMBL document CHEMBL2074271 (J Pharmacol Exp Ther, 2002):
Values joined by “and” are separate entries in the source; they are usually repeats but may differ in a detail not shown here. Equal values may be shown once.

How the values were obtained:
Assay type in all cases: functional, cell-based
[1] = biological target: T1, Solute carrier family 22 member 1 (Rattus norvegicus, UniProt Q63089); assay: TP_TRANSPORTER: inhibition of Amantadine uptake (in the presence of bicarbonate) (Amantadine: 10 uM) in OCT1-expressing HEK293 cells
T1 sequence (Q63089 whole entry): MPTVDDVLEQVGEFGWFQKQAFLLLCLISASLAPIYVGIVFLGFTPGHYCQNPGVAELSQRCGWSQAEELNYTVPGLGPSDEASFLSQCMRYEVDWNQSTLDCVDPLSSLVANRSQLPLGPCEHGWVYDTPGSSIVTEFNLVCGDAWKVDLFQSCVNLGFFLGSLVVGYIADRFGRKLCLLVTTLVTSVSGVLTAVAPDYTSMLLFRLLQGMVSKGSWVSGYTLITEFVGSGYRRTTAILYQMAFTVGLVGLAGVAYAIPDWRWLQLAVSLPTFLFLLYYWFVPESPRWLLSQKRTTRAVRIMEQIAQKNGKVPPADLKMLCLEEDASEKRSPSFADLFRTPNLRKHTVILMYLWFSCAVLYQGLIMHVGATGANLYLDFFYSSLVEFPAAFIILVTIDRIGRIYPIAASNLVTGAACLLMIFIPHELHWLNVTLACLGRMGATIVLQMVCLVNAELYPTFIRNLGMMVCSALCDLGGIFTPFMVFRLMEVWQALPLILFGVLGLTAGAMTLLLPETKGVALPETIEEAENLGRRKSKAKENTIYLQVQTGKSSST
Method in brief: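 Rat OCT1 or OCT2 stably transfected HEK 293 cells, grown to 80% confluence, detached and resuspended in KHS (25 mM bicarbonate, pH 7.4, gassed O2/CO2 95%/5%), protein 5–6 mg/ml. […] Highest cyanine863 tested 200 μM. IC50 from 3–6 experiments.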

[2] = biological target: T2, Solute carrier family 22 member 2 (Rattus norvegicus, UniProt Q9R0W2); assay: TP_TRANSPORTER: inhibition of TEA uptake (in the presence of bicarbonate) (TEA: 20 uM) in OCT2-expressing HEK293 cells
T2 sequence (Q9R0W2 whole entry): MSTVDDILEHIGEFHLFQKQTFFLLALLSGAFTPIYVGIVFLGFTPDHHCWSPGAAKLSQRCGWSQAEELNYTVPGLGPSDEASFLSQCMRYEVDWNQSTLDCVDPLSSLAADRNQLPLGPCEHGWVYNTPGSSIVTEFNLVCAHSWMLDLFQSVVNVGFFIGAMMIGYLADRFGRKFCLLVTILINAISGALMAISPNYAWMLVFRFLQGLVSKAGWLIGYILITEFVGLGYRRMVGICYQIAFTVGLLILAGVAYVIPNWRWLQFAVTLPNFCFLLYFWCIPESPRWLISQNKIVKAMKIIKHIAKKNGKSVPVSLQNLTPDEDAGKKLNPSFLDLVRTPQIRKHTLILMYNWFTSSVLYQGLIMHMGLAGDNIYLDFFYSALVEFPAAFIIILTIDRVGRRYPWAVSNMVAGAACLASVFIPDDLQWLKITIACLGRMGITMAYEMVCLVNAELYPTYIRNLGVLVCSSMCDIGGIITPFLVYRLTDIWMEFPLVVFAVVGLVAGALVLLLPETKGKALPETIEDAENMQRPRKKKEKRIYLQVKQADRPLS
Method in brief: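 Stably rOCT1- or rOCT2-transfected HEK 293 cells suspended in bicarbonate (25 mM) Krebs-Henseleit buffer, pH 7.4 set by 95% O2/5% CO2 bubbling, 25°C. […] Percent of uninhibited control; IC50 mean ± S.E.M. of 3–6 experiments.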

[3] = biological target: T2, Solute carrier family 22 member 2; assay: TP_TRANSPORTER: inhibition of TEA uptake (in the absence of bicarbonate) (TEA: 20 uM) in OCT2-expressing HEK293 cells
Method in brief: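 Uptake in rOCT1- or rOCT2-expressing stably transfected HEK 293 cells, run in bicarbonate-free Cross-Taggart phosphate buffer, pH 7.4, 25°C. 20 μM [14C]TEA final, 3 s incubation across inhibitor concentrations; ice-cold stopping buffer, centrifugation, washes, scintillation counting. Expressed relative to control uptake without inhibitor; IC50 mean ± S.E.M. of 3–6 experiments.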

[4] = biological target: T1, Solute carrier family 22 member 1; assay: TP_TRANSPORTER: inhibition of TEA uptake (in the presence of bicarbonate) (TEA: 20 uM) in OCT1-expressing HEK293 cells
Method in brief: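 Stably rOCT1- or rOCT2-transfected HEK 293 cells suspended in bicarbonate (25 mM) Krebs-Henseleit buffer, pH 7.4 set by 95% O2/5% CO2 bubbling, 25°C.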

[5] = biological target: T1, Solute carrier family 22 member 1; assay: TP_TRANSPORTER: inhibition of TEA uptake (in the absence of bicarbonate) (TEA: 20 uM) in OCT1-expressing HEK293 cells
Method in brief: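 Uptake in rOCT1- or rOCT2-expressing stably transfected HEK 293 cells, run in bicarbonate-free Cross-Taggart phosphate buffer, pH 7.4, 25°C. 20 μM [14C]TEA final, 3 s incubation across inhibitor concentrations; ice-cold stopping buffer, centrifugation, washes, scintillation counting.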

Compound	IC50 [1]	IC50 [2] [µM]	IC50 [3] [µM]	IC50 [4] [µM]	IC50 [5] [µM]
CC[n+]1c(CC2C=C(C)N=C(c3ccccc3)N2C)ccc2ccccc21 (stereo not drawn) [Cyanine-863]	89 µM and > 200 µM	1	1.2	0.4	0.45
CCN(CC)CCNC(=O)c1ccc(N)cc1 [PROCAINAMIDE]		90	215		
C=C[C@H]1C[N@@]2CC[C@H]1C[C@H]2[C@H](O)c1ccnc2ccc(OC)cc12 [QUININE]		13	38		
NC12CC3CC(CC(C3)C1)C2 [AMANTADINE]		210	290	500	280
